Results from PubChem BioAssay.
Calls of active or inactive are those of the source.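 Rule for the calls, unless noted: active = GFP response above 150% of the DMSO level; inconclusive = fewer than 70 events counted for a yeast strain; inactive = the rest.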

Experiments:
[1] = hit retest on RPL19A-GFP reporter strain – cell-based, S. cerevisiae, flow cytometry, cherry picks, mother/daughter gates, confirmation (AID 2270;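 active = GFP response below 50% of the DMSO control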); conditions: 3 h, at 10 µM, stronger effect = lower value, 100 = same GFP as DMSO wells
[2] = yeast TOR pathway reporter LAP4-GFP change – cell-based, cherry picks, flow cytometry, mother/daughter gates, confirmation (AID 2271;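 active = GFP response above 150% of the DMSO control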;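 note: ratio of sample to DMSO plate mean so 100% equals DMSO level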); conditions: S. cerevisiae LAP4-GFP strain, 3 h, at 10 µM, stronger effect = higher value, 100 means same as DMSO control
In short: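 material = Alexa 633-stained baker's yeast GFP-fusion strain | amount = 0.2 OD600 cells | schedule = 30 °C, 3 h compound incubation, rotating | signal = GFP by flow cytometry | measure = per-gate (all, mother, daughter) GFP response vs DMSO | controls = positive rapamycin (400 ng/mL), negative DMSO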

[3] = TOR pathway reporter MEP2-GFP, retest of hits – S. cerevisiae, flow cytometry GFP, cherry picks, confirmation (AID 2272;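 active = GFP response above 150% of the DMSO control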;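 note: ratio of well signal to plate DMSO mean so 100% equals DMSO level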); conditions: S. cerevisiae MEP2-GFP strain, 3 h, at 10 µM, stronger effect = higher value
[4] = yeast AGP1-GFP fluorescence change, single-dose – cell-based, flow cytometry, S. cerevisiae, cherry picks, confirmation (AID 2273);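 note: median GFP channel fluorescence over the whole cell population gate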; conditions: S. cerevisiae AGP1-GFP strain, 3 h, at 10 µM
[5] = TOR pathway CIT2 reporter hit retest – S. cerevisiae, GFP fusion, cherry picks, mother/daughter gates, confirmation (AID 2274); conditions: S. cerevisiae CIT2-GFP strain, flow cytometry, 3 h, at 10 µM, stronger effect = higher value
[6] = measured here: daughter cell gate
[7] = measured here: mother cell gate
[8] = measured here: daughter cell gate response
[9] = measured here: mother cell gate response

Compound	GFP response vs DMSO [1]	GFP response vs DMSO [1, 6]	GFP response vs DMSO [1, 7]	GFP response relative to DMSO [2]	GFP response relative to DMSO [2, 8]	GFP response relative to DMSO [2, 9]	GFP response vs DMSO [3]	GFP response, % of DMSO [4]	GFP response, % of DMSO [5]	GFP response, % of DMSO [5, 6]	GFP response, % of DMSO [5, 7]
CN(CCCS(=O)(=O)[O-])c1ccc(/C=C/c2ccc3ccccc3[n+]2C)cc1	101% (inactive)	100%	101%	102% (inactive)	102%	104%	111% (inactive)	99.6% (inactive)	106% (inactive)	106%	106%
O=C(/C=C/c1ccc(O)cc1)c1ccc(O)cc1O	93.7% (inactive)	92.9%	94.6%	96.7% (inactive)	97.6%	96.1%	102% (inactive)	109% (inactive)	103% (inactive)	103%	102%
O=C1CC(Sc2nnc(-c3ccccc3)o2)C(=O)N1c1ccccc1 (stereo not drawn)	99.9% (inactive)	98.7%	100%	106% (inactive)	105%	107%	102% (inactive)	98.7% (inactive)	97.8% (inactive)	99.7%	93.4%
Cc1ccccc1C(=O)Nc1ccccc1	96.4% (inactive)	94.9%	97.4%	96.7% (inactive)	97.6%	97.2%	96.2% (inactive)	100% (inactive)	101% (inactive)	103%	102%
COc1ccc(NC(=O)CCN2CCN(S(=O)(=O)c3cc(Cl)ccc3OC)CC2)cc1	99% (inactive)	97.8%	94.3%	99.8% (inactive)	98.2%	96.2%	101% (inactive)	105% (inactive)	102% (inactive)	100%	102%
Cc1cccc(Cn2cc(/C=C/[N+](=O)[O-])c3ccccc32)c1	106% (inactive)	103%	98%	111% (inactive)	107%	114%	103% (inactive)	101% (inactive)	97.3% (inactive)	95.6%	93.2%
O=C(Nc1ccccc1N1CCOCC1)c1ccc([N+](=O)[O-])o1	58.5% (inactive)	82.8%	47.8%	128% (inactive)	104%	116%	90.5% (inactive)	87.6% (inactive)	63.9% (inactive)	77.5%	55.2%
CCc1ccc(C(=O)/C=C/c2ccc([N+](=O)[O-])o2)cc1	104% (inactive)	108%	103%	146% (inactive)	141%	152%	180% (active)	99.1% (inactive)	154% (active)	156%	148%
O=C(NC(=S)NNC(=O)c1cnccn1)c1ccc(Cl)cc1	103% (inactive)	95%	98.2%	279% (active)	241%	260%	114% (inactive)	95.7% (inactive)	106% (inactive)	105%	98.2%
Cc1cccc(CS(=O)(=O)c2ncc(Cl)c(C(=O)NCc3ccccc3)n2)c1	99% (inactive)	96.4%	99.1%	108% (inactive)	108%	108%	100% (inactive)	102% (inactive)	95.2% (inactive)	91.5%	95.5%
O=C(O)C1CCN(S(=O)(=O)c2ccc(Oc3ccccc3)cc2)CC1	98% (inactive)	98.3%	98.8%	97.7% (inactive)	97.9%	96.5%	104% (inactive)	96.7% (inactive)	99.3% (inactive)	100%	98%
Cc1ccc(C(=O)NNC(=S)NC(=O)c2ccco2)cc1	112% (inactive)	113%	109%	120% (inactive)	117%	121%	115% (inactive)	103% (inactive)	108% (inactive)	114%	102%
Cc1ccc2nc(Cl)c3nnnn3c2c1	66.6% (inactive)	58.4%	56.7%	281% (active)	153%	270%	152% (inactive)	109% (inactive)	82.8% (inactive)	84.8%	72.3%
